According to ChEMBL document CHEMBL1154869, “Melodinines A-G, monoterpenoid indole alkaloids from Melodinus henryi” (J Nat Prod, 2010):

Key:
Assay type in all cases: functional, cell-based
SMMC-7721 = experiment: Cytotoxic activity against human SMMC7721 cells after 48 hrs by MTT assay; settings: SMMC-7721, 48 h
Outline: (§1)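 Cells kept in RPMI1640 or DMEM with 10% FBS, 5% CO2, 37 °C. Adherent lines seeded in 96-well plates and left 12 h to attach; suspension cells (HL-60) seeded at drug addition, 1 × 10^5 cells/mL. Compounds at 0.0625, 0.32, 1.6, 8 and 40 µM in triplicate for 48 h. Viability by MTT; IC50 from growth curves via Reed and Muench method; cisplatin positive control.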

A549 = experiment: Cytotoxic activity against human A549 cells after 48 hrs by MTT assay; settings: A549, 48 h; outline: as §1
HL-60 = experiment: Cytotoxic activity against human HL60 cells after 48 hrs by MTT assay; settings: HL-60, 48 h; outline: as §1
SK-BR-3 = experiment: Cytotoxic activity against human SK-BR-3 cells after 48 hrs by MTT assay; settings: SK-BR-3, 48 h; outline: as §1

SMILES | IC50 (SMMC-7721) | IC50 (A549) | IC50 (HL-60) | IC50 (SK-BR-3)
CC[C@]12CCC[N+]3([O-])CCc4c(n(c5ccccc45)[C@H](OC)C1)[C@H]23 (some centres undefined) [MELODININE F] | > 40 µM | > 40 µM | > 40 µM | > 40 µM
CC[C@@H]1CN2CC[C@]34c5ccccc5-n5c3c(cc(C(=O)OC)c5=O)[C@H]1C[C@H]24 [LEUCONICINE B] | > 40 µM | > 40 µM | > 40 µM | > 40 µM
CC[C@@]12C=Cn3c4c(c5ccccc53)CC[N+]([O-])(CCC1)[C@H]42 (some centres undefined) [MELODININE G] | > 40 µM | > 40 µM | > 40 µM | > 40 µM
CC[C@@]12C=Cn3c4c(c5ccccc53)CCN(CCC1)[C@H]42 | > 40 µM | > 40 µM | > 40 µM | > 40 µM
CC[C@@H]1CN2CC[C@]34c5ccccc5-n5c3c(cc(C(N)=O)c5=O)[C@H]1C[C@H]24 [LEUCONICINE A] | > 40 µM | > 40 µM | > 40 µM | > 40 µM
COC(=O)C1=C2Nc3ccccc3[C@]23CCN2CC[C@H]1[C@@]1(O[C@H]1C)[C@@H]23 [MELODININE D] | > 40 µM | > 40 µM | > 40 µM | > 40 µM
CC[C@@]12CCCN3C(=O)C=C4c5ccccc5N(C(=O)CC1)C432 (some centres undefined) [MELODININE E] | > 40 µM | > 40 µM | > 40 µM | > 40 µM
CC[C@]12CCCN3CCc4c(n(c5ccccc45)[C@H](OC)C1)[C@@H]32 | > 40 µM | > 40 µM | > 40 µM | > 40 µM
C/C=C(/C=O)[C@@H]1C[C@H]2c3[nH]c4ccccc4c3CCN2C=C1C(=O)OC [VALLESIACHOTAMINE] | 16.8 µM | 26 µM | 2 µM | 24.7 µM
CC[C@@H]1CN2CC[C@]34c5ccccc5-n5c3c(cc(C(=O)O)c5=O)[C@H]1C[C@H]24 [MELODININE C] | > 40 µM | > 40 µM | > 40 µM | > 40 µM
CCC1=CN2CC[C@]34c5ccccc5-n5c3c(cc(C(=O)OC)c5=O)[C@H]1C[C@H]24 [MELODININE B] | > 40 µM | > 40 µM | > 40 µM | > 40 µM
